Data as given in ChEMBL document CHEMBL4346670, “Discovery of Novel Janus Kinase (JAK) and Histone Deacetylase (HDAC) Dual Inhibitors for the Treatment of Hematological Malignancies” (J Med Chem, 2019).

Assays:
K562 [1] = experiment: Antiproliferative activity against human K562 cells assessed as reduction in cell viability after 48 hrs by MTT assay; type: functional, cell-based; details: K562, 48 h
HEL [2] = experiment: Antiproliferative activity against HEL cells harboring JAK2 V617F mutant assessed as reduction in cell viability after 48 hrs by MTT assay; type: functional, cell-based; details: Homo sapiens
[3] = target: Tyrosine-protein kinase JAK2 (Homo sapiens, UniProt O60674); experiment: Inhibition of recombinant human JAK2 using Ulight-CAGAGAIETDKEYYTVKD as substrate measured after 60 mins by LANCE assay
Histone deacetylase = experiment: Inhibition of HDAC in human HeLa nuclear extract using Boc-Lys(acetyl)-AMC as substrate preincubated for 5 mins followed by substrate addition and measured after 30 mins by fluorescence assay; type: cell-based
[4] = target: Tyrosine-protein kinase JAK1 (Homo sapiens, UniProt P23458); experiment: Inhibition of recombinant human JAK1 using Ulight-CAGAGAIETDKEYYTVKD as substrate measured after 60 mins by LANCE assay
How it was run: (§1)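 Human recombinant JAK enzyme assays run by a contract lab. IC50 was taken from a non-linear curve fit, with all parameters allowed to float. Assays were run in replicate (n>2) and reported as mean ± SD.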

[5] = target: T1, Tyrosine-protein kinase JAK3 (Homo sapiens, UniProt P52333); experiment: Inhibition of recombinant human JAK3 using Ulight-CAGAGAIETDKEYYTVKD as substrate measured after 60 mins by LANCE assay
T1 sequence (P52333 whole entry): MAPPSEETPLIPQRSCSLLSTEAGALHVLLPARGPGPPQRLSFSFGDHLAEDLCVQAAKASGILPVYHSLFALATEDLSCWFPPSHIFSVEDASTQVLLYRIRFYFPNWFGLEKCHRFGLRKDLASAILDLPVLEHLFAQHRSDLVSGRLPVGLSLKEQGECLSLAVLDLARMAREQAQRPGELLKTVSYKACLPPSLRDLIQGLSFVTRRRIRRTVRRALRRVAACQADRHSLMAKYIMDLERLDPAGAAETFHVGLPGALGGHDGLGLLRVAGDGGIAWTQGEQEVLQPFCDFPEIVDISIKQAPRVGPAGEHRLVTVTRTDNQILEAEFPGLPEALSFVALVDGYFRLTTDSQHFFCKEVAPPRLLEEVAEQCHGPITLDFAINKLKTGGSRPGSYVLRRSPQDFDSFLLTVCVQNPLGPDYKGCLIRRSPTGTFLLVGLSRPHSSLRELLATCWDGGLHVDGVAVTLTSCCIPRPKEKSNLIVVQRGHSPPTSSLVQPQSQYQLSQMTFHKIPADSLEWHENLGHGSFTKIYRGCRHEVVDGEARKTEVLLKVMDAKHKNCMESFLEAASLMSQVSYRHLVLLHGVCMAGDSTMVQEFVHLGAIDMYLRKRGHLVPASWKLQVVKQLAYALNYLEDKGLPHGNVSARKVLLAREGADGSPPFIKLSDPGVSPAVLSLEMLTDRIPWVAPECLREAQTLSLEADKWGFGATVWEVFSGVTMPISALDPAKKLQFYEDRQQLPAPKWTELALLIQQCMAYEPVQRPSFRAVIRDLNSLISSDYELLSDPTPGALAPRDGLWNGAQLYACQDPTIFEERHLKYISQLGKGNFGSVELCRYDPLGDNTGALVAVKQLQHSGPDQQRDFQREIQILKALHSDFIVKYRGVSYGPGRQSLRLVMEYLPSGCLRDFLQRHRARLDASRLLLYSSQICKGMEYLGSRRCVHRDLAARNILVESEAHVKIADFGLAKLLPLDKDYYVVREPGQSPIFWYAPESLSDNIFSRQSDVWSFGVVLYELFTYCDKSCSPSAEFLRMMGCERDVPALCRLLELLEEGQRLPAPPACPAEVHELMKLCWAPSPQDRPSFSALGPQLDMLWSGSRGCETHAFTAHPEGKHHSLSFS

[6] = target: Non-receptor tyrosine-protein kinase TYK2 (Homo sapiens, UniProt P29597); experiment: Inhibition of recombinant human TYK2 using Ulight-CAGAGAIETDKEYYTVKD as substrate measured after 60 mins by LANCE assay; how it was run: as §1
Histone deacetylase 2 = Histone deacetylase 2 (Homo sapiens, UniProt Q92769); experiment: Inhibition of HDAC2 (unknown origin) using Boc-Lys(acetyl)-AMC as substrate preincubated for 5 mins followed by substrate addition and measured after 30 mins by fluorescence assay
Histone deacetylase 8 = target: T2, Histone deacetylase 8 (Homo sapiens, UniProt Q9BY41); experiment: Inhibition of HDAC8 (unknown origin) using Boc-Lys(trifluoroacetyl)-AMC as substrate preincubated for 5 mins followed by substrate addition and measured after 30 mins by fluorescence assay
T2 sequence (Q9BY41 whole entry): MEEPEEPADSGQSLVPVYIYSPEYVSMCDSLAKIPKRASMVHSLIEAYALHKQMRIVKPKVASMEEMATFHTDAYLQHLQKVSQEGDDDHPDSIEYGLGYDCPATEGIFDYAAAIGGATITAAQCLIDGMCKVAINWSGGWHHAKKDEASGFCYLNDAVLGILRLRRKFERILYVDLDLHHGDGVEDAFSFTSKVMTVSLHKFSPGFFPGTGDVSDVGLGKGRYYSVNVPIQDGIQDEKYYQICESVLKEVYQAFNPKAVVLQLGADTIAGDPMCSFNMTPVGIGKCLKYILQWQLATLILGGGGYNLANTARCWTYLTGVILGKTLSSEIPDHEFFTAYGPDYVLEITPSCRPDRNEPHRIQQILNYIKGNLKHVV

MOLT-4 = experiment: Antiproliferative activity against human MOLT4 cells assessed as reduction in cell viability after 48 hrs by MTT assay; type: functional, cell-based; details: MOLT-4, 48 h
How it was run: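 Cells kept in RPMI1640 with 10% FBS at 37 °C, 5% CO2. Seeded and grown for 12 h, then exposed to a range of compound concentrations for 48 h. 0.5% MTT added for 4 h, formazan dissolved in DMSO, absorbance read at 570 nm.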

HEL [7] = experiment: Induction of apoptosis in HEL cells assessed as viable cells at 1 uM after 24 hrs by Annexin-V/propidium iodide staining-based flow cytometric analysis (reference value: 87.5%); type: functional, Homo sapiens; details: Homo sapiens, HEL, 24 h; read-out: Activity
HEL [8] = experiment: Induction of apoptosis in HEL cells assessed as early apoptotic cells at 1 uM after 24 hrs by Annexin-V/propidium iodide staining-based flow cytometric analysis (reference value: 12.5%); type: functional, Homo sapiens
HEL [9] = experiment: Induction of apoptosis in HEL cells assessed as late apoptotic cells at 1 uM after 24 hrs by Annexin-V/propidium iodide staining-based flow cytometric analysis (reference value: 0.023%); type: functional, Homo sapiens
K562 [10] = experiment: Induction of apoptosis in human K562 cells assessed as early apoptotic cells at 1 uM after 24 hrs by Annexin-V/propidium iodide staining-based flow cytometric analysis (reference value: 7.55%); type: functional
K562 [11] = experiment: Induction of apoptosis in human K562 cells assessed as late apoptotic cells at 1 uM after 24 hrs by Annexin-V/propidium iodide staining-based flow cytometric analysis (reference value: 5.87%); type: functional
K562 [12] = experiment: Induction of apoptosis in human K562 cells assessed as necrotic apoptotic cells at 1 uM after 24 hrs by Annexin-V/propidium iodide staining-based flow cytometric analysis (reference value: 0.827%); type: functional

Sequence of Tyrosine-protein kinase JAK1 (P23458 whole entry): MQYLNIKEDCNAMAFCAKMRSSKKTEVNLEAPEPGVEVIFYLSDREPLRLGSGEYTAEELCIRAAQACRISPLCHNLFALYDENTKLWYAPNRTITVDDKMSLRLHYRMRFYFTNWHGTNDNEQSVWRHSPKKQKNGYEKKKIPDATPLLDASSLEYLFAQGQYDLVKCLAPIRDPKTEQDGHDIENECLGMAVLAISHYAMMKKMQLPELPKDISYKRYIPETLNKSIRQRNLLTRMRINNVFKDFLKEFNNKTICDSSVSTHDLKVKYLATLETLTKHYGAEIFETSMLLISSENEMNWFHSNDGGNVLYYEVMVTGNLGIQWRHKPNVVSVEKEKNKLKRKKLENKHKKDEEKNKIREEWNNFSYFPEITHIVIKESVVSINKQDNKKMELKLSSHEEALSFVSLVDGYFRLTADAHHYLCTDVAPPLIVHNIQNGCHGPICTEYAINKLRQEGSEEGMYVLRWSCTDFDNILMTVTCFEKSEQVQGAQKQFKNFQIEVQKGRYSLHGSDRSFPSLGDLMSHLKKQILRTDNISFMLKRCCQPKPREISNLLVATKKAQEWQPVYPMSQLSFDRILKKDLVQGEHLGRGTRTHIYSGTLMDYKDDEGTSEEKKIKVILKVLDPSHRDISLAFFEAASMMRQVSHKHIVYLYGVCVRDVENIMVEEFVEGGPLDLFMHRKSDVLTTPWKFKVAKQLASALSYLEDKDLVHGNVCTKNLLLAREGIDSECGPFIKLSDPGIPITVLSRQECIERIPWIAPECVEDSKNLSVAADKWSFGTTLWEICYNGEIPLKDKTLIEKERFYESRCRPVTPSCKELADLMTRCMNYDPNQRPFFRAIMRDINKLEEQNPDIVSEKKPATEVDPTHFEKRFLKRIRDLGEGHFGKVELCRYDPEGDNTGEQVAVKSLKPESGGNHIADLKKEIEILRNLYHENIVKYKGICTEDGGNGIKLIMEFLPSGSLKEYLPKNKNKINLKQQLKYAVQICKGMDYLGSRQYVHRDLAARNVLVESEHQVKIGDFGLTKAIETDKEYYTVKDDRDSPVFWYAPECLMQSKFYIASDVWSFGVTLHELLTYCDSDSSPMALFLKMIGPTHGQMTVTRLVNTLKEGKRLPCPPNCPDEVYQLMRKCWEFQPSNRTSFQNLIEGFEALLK
Sequence of Non-receptor tyrosine-protein kinase TYK2 (P29597 whole entry): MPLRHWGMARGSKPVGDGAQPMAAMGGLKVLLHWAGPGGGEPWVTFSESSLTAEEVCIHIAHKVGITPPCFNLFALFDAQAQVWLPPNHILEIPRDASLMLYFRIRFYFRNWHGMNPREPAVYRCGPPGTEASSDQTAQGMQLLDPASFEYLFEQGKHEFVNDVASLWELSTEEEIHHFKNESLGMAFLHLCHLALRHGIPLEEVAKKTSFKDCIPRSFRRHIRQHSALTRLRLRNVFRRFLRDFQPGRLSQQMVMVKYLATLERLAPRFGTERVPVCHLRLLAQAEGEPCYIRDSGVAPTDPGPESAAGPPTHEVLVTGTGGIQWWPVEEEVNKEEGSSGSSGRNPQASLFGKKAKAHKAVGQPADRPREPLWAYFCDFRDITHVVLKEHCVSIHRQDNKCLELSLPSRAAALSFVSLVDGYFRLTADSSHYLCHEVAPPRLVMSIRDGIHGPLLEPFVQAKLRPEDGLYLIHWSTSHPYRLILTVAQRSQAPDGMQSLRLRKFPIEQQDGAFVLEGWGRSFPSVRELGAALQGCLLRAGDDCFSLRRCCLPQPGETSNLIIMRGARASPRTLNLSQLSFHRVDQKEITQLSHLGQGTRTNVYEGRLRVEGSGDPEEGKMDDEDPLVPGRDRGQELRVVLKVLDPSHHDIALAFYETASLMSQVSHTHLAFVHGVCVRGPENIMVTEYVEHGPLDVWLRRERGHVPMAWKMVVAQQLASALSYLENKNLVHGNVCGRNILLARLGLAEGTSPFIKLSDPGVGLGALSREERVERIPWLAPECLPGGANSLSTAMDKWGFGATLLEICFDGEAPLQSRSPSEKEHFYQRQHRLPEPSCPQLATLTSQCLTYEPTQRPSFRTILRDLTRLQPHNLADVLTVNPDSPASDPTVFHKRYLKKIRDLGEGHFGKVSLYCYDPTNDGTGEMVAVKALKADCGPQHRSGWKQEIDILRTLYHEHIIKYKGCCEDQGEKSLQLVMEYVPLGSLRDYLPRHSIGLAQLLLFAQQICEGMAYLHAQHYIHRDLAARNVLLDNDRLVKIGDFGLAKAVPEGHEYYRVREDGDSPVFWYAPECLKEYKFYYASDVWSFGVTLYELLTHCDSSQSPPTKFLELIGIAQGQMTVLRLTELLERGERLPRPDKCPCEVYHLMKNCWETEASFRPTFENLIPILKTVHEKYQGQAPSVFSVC
Sequence of Histone deacetylase 2 (Q92769 whole entry): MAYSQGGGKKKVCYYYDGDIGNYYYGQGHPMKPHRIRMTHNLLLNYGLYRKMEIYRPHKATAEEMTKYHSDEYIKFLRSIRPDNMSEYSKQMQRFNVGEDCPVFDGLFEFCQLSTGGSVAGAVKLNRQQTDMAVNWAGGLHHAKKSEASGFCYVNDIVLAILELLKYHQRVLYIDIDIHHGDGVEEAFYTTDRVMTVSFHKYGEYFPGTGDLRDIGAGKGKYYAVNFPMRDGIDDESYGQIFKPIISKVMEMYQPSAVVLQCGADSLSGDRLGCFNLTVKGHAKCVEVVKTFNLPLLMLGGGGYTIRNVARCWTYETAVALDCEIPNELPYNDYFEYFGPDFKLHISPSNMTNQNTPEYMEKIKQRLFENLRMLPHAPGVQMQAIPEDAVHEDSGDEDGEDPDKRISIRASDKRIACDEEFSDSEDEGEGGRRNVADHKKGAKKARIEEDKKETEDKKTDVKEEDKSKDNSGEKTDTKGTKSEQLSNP
Sequence of Tyrosine-protein kinase JAK2 (O60674 whole entry): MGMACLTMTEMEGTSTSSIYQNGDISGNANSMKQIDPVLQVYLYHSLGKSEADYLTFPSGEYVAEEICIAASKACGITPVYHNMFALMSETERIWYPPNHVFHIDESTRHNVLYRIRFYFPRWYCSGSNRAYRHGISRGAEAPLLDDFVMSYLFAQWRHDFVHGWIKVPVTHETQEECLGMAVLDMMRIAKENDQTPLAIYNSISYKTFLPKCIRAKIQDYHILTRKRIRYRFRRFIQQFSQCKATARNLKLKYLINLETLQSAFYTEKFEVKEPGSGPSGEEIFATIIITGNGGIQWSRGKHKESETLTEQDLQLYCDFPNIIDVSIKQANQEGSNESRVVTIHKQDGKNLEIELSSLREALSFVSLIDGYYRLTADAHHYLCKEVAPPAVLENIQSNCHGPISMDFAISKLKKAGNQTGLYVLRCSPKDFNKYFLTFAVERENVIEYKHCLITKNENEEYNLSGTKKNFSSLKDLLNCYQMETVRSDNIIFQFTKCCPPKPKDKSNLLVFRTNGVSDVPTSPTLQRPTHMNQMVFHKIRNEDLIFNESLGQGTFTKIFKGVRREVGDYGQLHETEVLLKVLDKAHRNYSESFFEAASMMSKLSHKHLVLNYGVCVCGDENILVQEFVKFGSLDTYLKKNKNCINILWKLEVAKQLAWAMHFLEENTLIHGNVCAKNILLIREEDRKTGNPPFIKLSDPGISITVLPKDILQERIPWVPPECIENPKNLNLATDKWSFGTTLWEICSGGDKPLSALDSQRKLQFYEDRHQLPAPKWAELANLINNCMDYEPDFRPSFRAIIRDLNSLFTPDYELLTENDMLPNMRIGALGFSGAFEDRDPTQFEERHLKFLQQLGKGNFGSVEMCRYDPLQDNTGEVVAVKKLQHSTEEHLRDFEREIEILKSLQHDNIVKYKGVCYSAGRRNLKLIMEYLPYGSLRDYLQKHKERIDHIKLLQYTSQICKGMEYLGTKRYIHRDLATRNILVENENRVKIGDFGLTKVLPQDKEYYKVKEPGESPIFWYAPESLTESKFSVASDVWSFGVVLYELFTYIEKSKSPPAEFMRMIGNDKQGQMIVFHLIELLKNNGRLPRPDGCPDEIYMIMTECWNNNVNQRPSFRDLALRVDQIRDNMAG

Row | IC50 (K562 [1]) [nM] | IC50 [3] [nM] | IC50 (Histone deacetylase) [nM] | IC50 [4] [nM] | IC50 [5] [nM] | IC50 [6] [nM] | IC50 (Histone deacetylase 2) [nM] | IC50 (Histone deacetylase 8) [nM] | IC50 (MOLT-4) [nM] | SMILES | IC50 (HEL [2]) [nM] | viability at 1 µM (HEL [7]) [%] | Activity (HEL [8]) [%] | Activity (HEL [9]) [%] | Activity (K562 [10]) [%] | Activity (K562 [11]) [%] | Activity (K562 [12]) [%]
1 | 380 | 10 | 20 | 15 | 3.3 | 67 | 130 | 840 | 130 | O=C(CCCCCCn1cc(Nc2ncc(Cl)c(Nc3cccc(Cl)c3)n2)cn1)NO | 140 | 5.97 | 22.8 | 68.7 | 15.3 | 30 | 1.14
2 | 490 | 4 | 2 | 4.8 | 7.4 | 49 | 120 | 2470 | 80 | O=C(CCCCCn1cc(Nc2ncc(Cl)c(Nc3ccc(Cl)cc3)n2)cn1)NO | 90 | 4.31 | 27.8 | 60 | 34.4 | 46.9 | 1.07
